Compound activity deposited in PubChem BioAssay by several laboratories.
The list is not random: actives were taken first. Their share in the collection is about 1.3%.
LANA-H2B inh – blocks KSHV LANA binding to histone H2A/H2B; inhibition, % (test concentration not listed); 0.6% of 320,000 active; AID 2629; cell-free LANA-H2A/H2B peptide, fluorescence polarization; in the data active = inhibition mostly above about 10%, no sharp cut-off; inactive = mostly below about 6.7%
STK33 kinase inh – inhibitors of human STK33 kinase | Q9BYT3 | purified STK33, MBP phosphorylation, ADP-Glo luminescence | inhibition, % at 10 µM | 0.073% of 320,000 active;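 active = inhibition at or above 25%, using the most active replicate where run in duplicate; inactive = inhibition below 25%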
H9c2 TAG inh – reduces triacylglycerol accumulation in H9c2 cells. 0.66% of 230,000 active. inhibition, % at 12.5 µM. Nile Red lipid (TAG) fluorescence; cells loaded with 200 µM oleic acid;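 active = pattern-corrected inhibition of lipid staining of at least 50% with the nuclear-stain viability signal not falling by more than 50%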;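 also: 0% = DMSO wells and 100% = triacsin C control wells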
Lipid droplet – hepatic lipid droplet formation modulation; AML12 mouse hepatocytes, oleate lipid droplets, BODIPY imaging; inhibition, % at 6.5 µM; 0.4% of 240,000 active; AID 1656;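 active = lipid droplet intensity inhibited by at least 50%, with more than 500 cells counted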
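Material – mouse AML12 hepatocyte cell line, fixed after treatment · Compound dosing – one dose, 6.5 µM compound · Times – compound with oleate, overnight · Measured by – Image-based BODIPY and DAPI two-channel analysis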
GSK3B inh – blocks human GSK3beta kinase activity; GST-GSK3beta kinase, ADP-Glo luminescence, 60 min; stronger effect = lower value; activity score (negative = inhibition), % at 10 µM; P49841; 0.038% of 300,000 active; AID 2097;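 active = more than half of replicate wells score below -50%, meaning over 50% inhibition versus plate controls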;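 also: 0% = median DMSO wells and -100% = median GW8510 positive control wells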
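Test system: GST-tagged human GSK3beta kinase, cell-free; evaluation: activity score scaled between in-plate DMSO and GW8510 controls; measured by: ADP-Glo luminescence; incubation: 60 min reaction, RT; benchmarks: DMSO and 20 µM GW8510; reagent: peptide substrate plus 25 µM ATP (final); medium: Tris/MgCl2 kinase buffer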
GSK3A inh – inhibitors of human GSK-3 alpha kinase | ADP-Glo luminescence, 60 min | inhibition, % at 10 µM | 0.1% of 320,000 active;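 active = more than half of replicates show inhibition above 20%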;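 also: GST-tagged GSK-3 alpha with peptide substrate and 25 µM ATP; 0% = DMSO neutral wells and 100% = GW8510 positive control wells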
Target sequence (P49840 whole entry, looked up): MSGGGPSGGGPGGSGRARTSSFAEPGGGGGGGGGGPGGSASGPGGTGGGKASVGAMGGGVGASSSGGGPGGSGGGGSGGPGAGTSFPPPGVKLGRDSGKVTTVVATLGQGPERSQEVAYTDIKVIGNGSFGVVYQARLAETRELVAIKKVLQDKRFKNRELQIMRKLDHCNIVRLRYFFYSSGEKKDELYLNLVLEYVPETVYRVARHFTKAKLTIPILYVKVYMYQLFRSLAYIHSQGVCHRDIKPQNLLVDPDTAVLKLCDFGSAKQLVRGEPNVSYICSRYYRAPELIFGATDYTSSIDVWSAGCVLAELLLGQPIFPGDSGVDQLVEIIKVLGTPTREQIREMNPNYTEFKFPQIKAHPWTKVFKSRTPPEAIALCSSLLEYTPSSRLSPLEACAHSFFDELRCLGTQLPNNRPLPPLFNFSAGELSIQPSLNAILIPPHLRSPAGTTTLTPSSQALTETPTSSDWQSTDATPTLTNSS
Starred values were filed as active, the others as inactive.

`COc1ccc2cc(Br)ccc2c1CC(=O)NC(C)(C)C` gave LANA-H2B inh -9, STK33 kinase inh 3, Lipid droplet -5, GSK3B inh 3 and GSK3A inh 0.
`COc1ccc(/C=N/NC(=S)Nc2cc(C(F)(F)F)ccc2Cl)cc1` gave LANA-H2B inh 2, STK33 kinase inh 0, H9c2 TAG inh -1, Lipid droplet -48, GSK3B inh 2 and GSK3A inh 0.
For O=C(CN1CCN(c2ccccn2)CC1)Nc1cccc(S(=O)(=O)N2CCOCC2)c1 the results were LANA-H2B inh 26*, STK33 kinase inh -1, H9c2 TAG inh -7, Lipid droplet -7, GSK3B inh -1 and GSK3A inh -2.
Screening CC(C)NC(=O)Nc1n[nH]c(Nc2ccc(Cl)cc2)n1 returned LANA-H2B inh 1, STK33 kinase inh 1, H9c2 TAG inh 12, Lipid droplet -11, GSK3B inh 1 and GSK3A inh 52*.
COc1ccc2nc(NC(=O)Nc3cccc4ccccc34)sc2c1 was read as LANA-H2B inh -5, STK33 kinase inh -3, H9c2 TAG inh 30, Lipid droplet -1, GSK3B inh 0 and GSK3A inh -3.
Screening CCCN(CCC)Cc1c(C(=O)N/N=C/c2ccncc2)nnn1-c1nonc1N returned LANA-H2B inh -2, STK33 kinase inh 0, Lipid droplet -5, GSK3B inh -45 and GSK3A inh 74*.
CC[C@]12c3[nH]c4ccccc4c3CCN1C(=O)C(CC(=O)NCc1ccco1)C[C@@H]2C(=O)N1CCN(C(=O)C2CC2)CC1 (some centres undefined) was read as LANA-H2B inh -59, STK33 kinase inh -1, H9c2 TAG inh 5 and GSK3A inh -3.
For CC[C@]12c3[nH]c4cc(CCC(=O)N(C)C)ccc4c3CCN1C(=O)[C@@H](CC(=O)NCCC1=CCCCC1)C[C@@H]2C(=O)N1CCN(C(=O)C2CC2)CC1 the results were H9c2 TAG inh -7.
For Cc1ccc(Cn2nnnc2CN2CCC(O)(c3ccccc3F)CC2)cc1 the results were LANA-H2B inh 2, STK33 kinase inh -1, Lipid droplet 13, GSK3B inh 4 and GSK3A inh -7.
For CCOC(=O)C1CCN(C(=O)CN(Cc2ccccc2)S(C)(=O)=O)CC1 the results were LANA-H2B inh 3, STK33 kinase inh -1, Lipid droplet -4, GSK3B inh -2 and GSK3A inh -2.
`O=C(N/N=C/c1c(F)cccc1Cl)c1ccc(Cn2cc(Br)cn2)o1` gave LANA-H2B inh 0, STK33 kinase inh -2, Lipid droplet -13, GSK3B inh -6 and GSK3A inh -1.
N#C/C(=C\c1sc(N2CCOCC2)nc1-c1ccccc1)C(=O)Nc1cccc2ccccc12 was read as Lipid droplet 56*.
CSCC(O)Cn1[nH]c(=O)c2cc(Cl)c(Cl)cc2c1=O (centres undefined) was read as LANA-H2B inh 16*, STK33 kinase inh -1, H9c2 TAG inh -3, Lipid droplet -14, GSK3B inh 2 and GSK3A inh 5.
`CCCCCCCCOc1ccc(C(=O)O)cc1` gave LANA-H2B inh 112*, STK33 kinase inh -1 and GSK3A inh -5.
Screening O=C(NCc1ccncc1)C(=O)NC1CC1 returned LANA-H2B inh active, STK33 kinase inh 0, H9c2 TAG inh 7, Lipid droplet -1, GSK3B inh -3 and GSK3A inh 2.
CCCc1nc2oc3c(Cl)ncnc3c2c2c1CCCC2 was read as LANA-H2B inh 4, STK33 kinase inh 1, H9c2 TAG inh 2, Lipid droplet 3, GSK3B inh 3 and GSK3A inh -2.
For CCn1c(SCC(=O)Nc2ccc(Br)cn2)nnc1C1CC1 the results were LANA-H2B inh -1, STK33 kinase inh 1, H9c2 TAG inh -1, Lipid droplet 8, GSK3B inh -52* and GSK3A inh 23.
Screening COc1ccc(C(CNC(=O)c2oc3c(Cl)cccc3c2C)N2CCCC2)cc1 (centres undefined) returned LANA-H2B inh 22*, STK33 kinase inh 0, H9c2 TAG inh 4, GSK3B inh -2 and GSK3A inh 0.
`Cc1ccc(Nc2nc(NCCCN3CCOCC3)nc(N)c2[N+](=O)[O-])cc1` gave LANA-H2B inh -1, STK33 kinase inh 0, Lipid droplet 33, GSK3B inh -2 and GSK3A inh 58*.
O=C(COc1cccc2cccnc12)N/N=C/c1ccccc1O was read as LANA-H2B inh 0, STK33 kinase inh 3, H9c2 TAG inh 31, Lipid droplet -1, GSK3B inh -1 and GSK3A inh -3.
Screening CCOc1ccc(Cl)cc1CNCCCSc1ncccn1 returned LANA-H2B inh -8, STK33 kinase inh 1, H9c2 TAG inh -22, Lipid droplet -10, GSK3B inh 3 and GSK3A inh 0.
For CC[C@]12c3[nH]c4ccccc4c3CCN1C(=O)C(CC(=O)NCC13CC4CC(CC(C4)C1)C3)C[C@@H]2C(=O)N1CCN(C(=O)C2CC2)CC1 (some centres undefined) the results were LANA-H2B inh active, STK33 kinase inh 0, H9c2 TAG inh 17 and GSK3A inh 0.
CC(C)Cc1ccc(CN2CCCC(NC(=O)c3cccc(-n4cnnc4)c3)C2)cc1 (centres undefined) was read as LANA-H2B inh 53*, STK33 kinase inh 0, H9c2 TAG inh -7, Lipid droplet -10, GSK3B inh -1 and GSK3A inh 5.
`Cc1nn(-c2ccccc2)c(Cl)c1C(=O)NCC1CCCO1` (centres undefined) gave LANA-H2B inh 24*, STK33 kinase inh -1, H9c2 TAG inh -2 and GSK3A inh -1.
`CN(C)S(=O)(=O)c1cccc(NC(=S)Nc2ccc3cn[nH]c3c2)c1` gave LANA-H2B inh 3, STK33 kinase inh 48*, H9c2 TAG inh -16, Lipid droplet -35, GSK3B inh -1 and GSK3A inh 22.
CC(=O)NS(=O)(=O)c1ccc(NC(=O)CC23CC4CC(CC(Br)(C4)C2)C3)cc1 was read as LANA-H2B inh -6, STK33 kinase inh 0, Lipid droplet 6, GSK3B inh 1 and GSK3A inh -4.
For CCCn1c(O)c(N=NC(=O)CNC(=O)/C=C/c2ccc(OC)cc2)c2ccccc21 the results were LANA-H2B inh 2, STK33 kinase inh 0, Lipid droplet 1, GSK3B inh 1 and GSK3A inh -3.
For Cc1cccc(NC(=O)CSc2nc3ccccc3nc2N2CCCCC2)c1 the results were LANA-H2B inh 3, STK33 kinase inh -2, H9c2 TAG inh 15, Lipid droplet 31, GSK3B inh 5 and GSK3A inh -3.
Screening O=C(CNC(=O)C1CCCCC1)OCn1nnc2ccccc2c1=O returned LANA-H2B inh 15*, STK33 kinase inh 8, H9c2 TAG inh 5, Lipid droplet -6, GSK3B inh 0 and GSK3A inh 0.
